Laboratory results from ChEMBL document CHEMBL1133564, “A novel series of 4-piperidinopyridine and 4-piperidinopyrimidine inhibitors of 2,3-oxidosqualene cyclase-lanosterol synthase” (J Med Chem, 2000).
Blank lines part the entries; values can stand above or below the compound they belong to.

Columns and labels:
[1] = Inhibition of cholesterol biosynthesis in rat following 2 mg/kg p.o. administration.; assay type: functional; conditions: route oral
Method in brief: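 Female rats (130 ± 20 g) kept on reversed lighting, dosed orally at 2 mg/kg in DMSO/HPMC (n = 2). Tritiated mevalonate (2.5 µCi) given 1 h later; killed after a further 1 h. Liver saponified in KOH/EtOH 80 °C 2 h, isohexane-extracted, analysed by HPLC. Percent inhibition of cholesterol biosynthesis versus controls, with sterol precursor profile for step selectivity.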

[2] = Effective dose (50%) required to inhibit cholesterol biosynthesis in rat after administration of a shallow oral dose; assay type: functional
Method in brief: (§1)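 Female rats (130 ± 20 g) on reversed lighting, given test compound orally across a dose range in DMSO/HPMC (n = 2). Tritiated mevalonate (2.5 µCi) 1 h post-dose; killed 1 h later. Liver saponified, isohexane-extracted, HPLC radio-profile of sterols. ED50 or ED80 for inhibition of cholesterol biosynthesis derived from dose-response.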

[3] = Compound was tested for its acid dissociation constant; assay type: ADME
[4] = Effective dose (80%) required to inhibit cholesterol biosynthesis in rat after administration of a shallow oral dose; assay type: functional; method in brief: as §1
[5] = target: T1, Lanosterol synthase (Rattus norvegicus, UniProt P48450); assay: In vitro inhibitory activity of the compound against rat microsomal 2,3-Oxidosqualene cyclase-Lanosterol synthase (OSC)
T1 sequence (P48450 whole entry): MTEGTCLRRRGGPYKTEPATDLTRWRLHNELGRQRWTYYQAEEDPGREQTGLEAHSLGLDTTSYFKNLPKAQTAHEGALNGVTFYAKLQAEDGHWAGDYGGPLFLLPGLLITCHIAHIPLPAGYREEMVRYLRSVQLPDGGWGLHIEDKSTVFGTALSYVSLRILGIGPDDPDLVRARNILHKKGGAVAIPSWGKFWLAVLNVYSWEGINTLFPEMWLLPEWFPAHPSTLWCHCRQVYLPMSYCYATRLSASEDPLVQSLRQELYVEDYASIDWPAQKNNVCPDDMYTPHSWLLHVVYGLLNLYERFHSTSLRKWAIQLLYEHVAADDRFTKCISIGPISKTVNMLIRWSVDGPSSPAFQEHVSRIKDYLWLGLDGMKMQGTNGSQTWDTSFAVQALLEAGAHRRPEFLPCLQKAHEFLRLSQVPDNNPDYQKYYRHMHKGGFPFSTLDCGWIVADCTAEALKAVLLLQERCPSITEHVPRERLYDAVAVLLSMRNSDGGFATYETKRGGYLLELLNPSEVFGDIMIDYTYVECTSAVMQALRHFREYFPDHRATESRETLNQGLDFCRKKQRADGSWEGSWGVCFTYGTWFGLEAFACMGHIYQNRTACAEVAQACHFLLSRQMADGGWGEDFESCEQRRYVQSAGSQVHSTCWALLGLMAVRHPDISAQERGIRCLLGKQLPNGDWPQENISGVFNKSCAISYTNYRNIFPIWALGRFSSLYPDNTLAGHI
Method in brief: (§2)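 Rat liver microsomes (15-20 mg/mL protein stock) diluted in 50 mM phosphate buffer pH 7.4 with Tween. Test compound at serial 10-fold dilutions (10^-5 M, 10^-6 M, etc.) preincubated with microsomes 10 min at 37 °C. Oxidosqualene substrate added, then 1 h incubation. Stopped with ethanolic KOH, saponified 80 °C 2 h, hexane-extracted. IC50 by curve fitting with tight-binding model. Human OSC run the same way.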

[6] = target: T2, Lanosterol synthase (Rattus norvegicus) (UniProt P48450); assay: (§3) In vitro inhibitory activity of the compound against rat microsomal 2,3-Oxidosqualene lanosterol cyclase (OSC); conditions: concentration not given here; method in brief: as §2
T2 sequence (whole entry): T1 sequence (P48450 whole entry)

[7] = Effective dose (80%) required to inhibit cholesterol biosynthesis in rat after oral administration; assay type: functional; method in brief: as §1
[8] = target: T1, Lanosterol synthase; assay: as §3; method in brief: as §2
[9] = target: T3, Lanosterol synthase (Homo sapiens, UniProt P48449); assay: Compound was tested for its inhibition against human OSC enzyme; method in brief: as §2
T3 sequence (P48449 whole entry): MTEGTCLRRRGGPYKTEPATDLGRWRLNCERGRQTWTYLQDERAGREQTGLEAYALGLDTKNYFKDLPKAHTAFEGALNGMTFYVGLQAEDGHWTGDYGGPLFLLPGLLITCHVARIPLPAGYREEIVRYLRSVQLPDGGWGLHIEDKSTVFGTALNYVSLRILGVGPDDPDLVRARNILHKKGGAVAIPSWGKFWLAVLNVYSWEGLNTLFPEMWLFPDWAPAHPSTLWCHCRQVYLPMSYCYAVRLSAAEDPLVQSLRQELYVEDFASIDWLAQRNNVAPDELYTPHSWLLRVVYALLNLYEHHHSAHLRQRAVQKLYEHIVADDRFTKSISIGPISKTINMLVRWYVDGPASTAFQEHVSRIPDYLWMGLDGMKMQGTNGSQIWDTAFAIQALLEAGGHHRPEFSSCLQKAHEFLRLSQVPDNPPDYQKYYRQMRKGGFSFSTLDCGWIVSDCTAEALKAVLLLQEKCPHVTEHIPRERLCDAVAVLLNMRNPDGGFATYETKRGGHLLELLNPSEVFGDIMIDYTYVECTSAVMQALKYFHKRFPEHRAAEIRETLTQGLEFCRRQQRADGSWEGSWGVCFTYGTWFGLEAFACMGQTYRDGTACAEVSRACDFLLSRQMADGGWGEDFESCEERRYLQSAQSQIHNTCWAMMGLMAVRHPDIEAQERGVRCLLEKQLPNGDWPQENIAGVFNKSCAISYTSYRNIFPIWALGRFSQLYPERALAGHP

[10] = Effective dose (50%) required to inhibit cholesterol biosynthesis in rat after oral administration; assay type: functional; method in brief: as §1
[11] = target: T2, Lanosterol synthase (Rattus norvegicus); assay: Compound was tested for percent inhibition of OSC at 1 uM concentration in rat
Method in brief: (§4)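 Rat liver microsomal OSC in phosphate-buffered Tween, pH 7.4, with test compound at 1 µM. Preincubation 10 min at 37 °C, then oxidosqualene added for 1 h. Stopped with ethanolic KOH at 80 °C for 2 h, hexane-extracted. Percent inhibition, n = 2.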

[12] = target: T2, Lanosterol synthase (Rattus norvegicus); assay: In vitro percent inhibitory activity of the compound against rat microsomal OSC enzyme at 1 uM concentration; method in brief: as §4
[13] = target: T1, Lanosterol synthase; assay: Compound was tested for its inhibition against rat OSC enzyme; method in brief: as §2
[14] = target: T2, Lanosterol synthase (Rattus norvegicus); assay: In vitro percent inhibitory activity against rat microsomal OSC enzyme at 1 uM concentration; method in brief: as §4

pKa [3]: 9.2
IC50 [5]: 0.082 µM
Compound: O=C(C1CCN(c2ccncc2)CC1)N1CCN(S(=O)(=O)c2ccc(I)cc2)CC1
inhibition in vivo at 2 mg/kg [1]: 52%
ED50 [2]: 2 mg/kg
ED80 [4]: < 20 mg/kg

Compound: O=C(C1CCN(c2ccncc2)CC1)N1CCN(S(=O)(=O)c2cccc(Br)c2)CC1
inhibition in vivo at 2 mg/kg [1]: 43%

inhibition [6]: 87%
Compound: O=C(C1CCN(C2=NCCO2)CC1)N1CCN(S(=O)(=O)c2ccc(Br)cc2)CC1
inhibition in vivo at 2 mg/kg [1]: 82%

Compound: O=C(C1CCN(c2ccncc2)CC1)N1CCN(S(=O)(=O)c2ccc(F)cc2F)CC1
inhibition in vivo at 2 mg/kg [1]: 10%

Compound: CCC(C)(C)C(=O)O[C@H]1C[C@@H](C)C=C2C=C[C@H](C)[C@H](CC[C@@H]3C[C@@H](O)CC(=O)O3)[C@H]21 [SIMVASTATIN]
ED80 [7]: 1.2 mg/kg

IC50 [8]: 0.326 µM
IC50 [9]: 0.143 µM
Compound: O=C(C1CCN(c2ccncc2)CC1)N1CCN(S(=O)(=O)c2ccccc2)CC1
inhibition in vivo at 2 mg/kg [1]: 53%

pKa [3]: 9.2
IC50 [8]: 0.228 µM
inhibition [11]: 100%
IC50 [9]: 0.161 µM
Compound: O=C(C1CCN(c2ccncc2)CC1)N1CCN(S(=O)(=O)c2ccc(Br)cc2)CC1
inhibition in vivo at 2 mg/kg [1]: 69%
ED80 [7]: > 2 mg/kg
ED50 [10]: 2 mg/kg

pKa [3]: 6.1
inhibition [12]: 100%
IC50 [13]: 0.116 µM
IC50 [9]: 0.037 µM
Compound: O=C(C1CCN(c2ccncn2)CC1)N1CCN(S(=O)(=O)c2ccc(Br)cc2)CC1
inhibition in vivo at 2 mg/kg [1]: 81%
ED80 [7]: 1.4 mg/kg
ED50 [10]: 0.5 mg/kg

inhibition [14]: 8%
Compound: O=C(C1CCN(c2ncccn2)CC1)N1CCN(S(=O)(=O)c2ccc(Br)cc2)CC1
inhibition in vivo at 2 mg/kg [1]: 23%

pKa [3]: 7.2
inhibition [12]: 76%
IC50 [13]: 0.398 µM
IC50 [9]: 0.112 µM
Compound: Cc1nccc(N2CCC(C(=O)N3CCN(S(=O)(=O)c4ccc(Br)cc4)CC3)CC2)n1
inhibition in vivo at 2 mg/kg [1]: 83%
ED80 [7]: 1.2 mg/kg
ED50 [10]: 0.3 mg/kg

Compound: N#Cc1ccc(S(=O)(=O)N2CCN(C(=O)C3CCN(c4ccncc4)CC3)CC2)cc1
inhibition in vivo at 2 mg/kg [1]: 12%

Compound: COc1ccc(S(=O)(=O)N2CCN(C(=O)C3CCN(c4ccncc4)CC3)CC2)cc1
inhibition in vivo at 2 mg/kg [1]: 38%

pKa [3]: 4.7
IC50 [8]: 0.09 µM
Compound: O=C(c1ccc(C(F)(F)F)cc1)N1CCC(=Cc2ccc(C3=NCCO3)cc2)CC1
inhibition in vivo at 2 mg/kg [1]: 93%
ED80 [7]: 1 mg/kg
ED50 [10]: 0.4 mg/kg

inhibition [12]: 100%
Compound: O=C(C1CCN(C2=NCCS2)CC1)N1CCN(S(=O)(=O)c2ccc(Br)cc2)CC1
inhibition in vivo at 2 mg/kg [1]: 81%

Compound: O=C(c1ccc(Cl)cc1)c1ccc(OC2CN3CCC2CC3)cc1 (centres undefined)
pKa [3]: 9.1
ED50 [10]: 2 mg/kg

Compound: O=C(C1CCN(c2ccnnc2)CC1)N1CCN(S(=O)(=O)c2ccc(Br)cc2)CC1
inhibition in vivo at 2 mg/kg [1]: 54%

inhibition [6]: 96%
Compound: O=C(c1ccc(Br)cc1)N1CCN(C(=O)C2CCN(c3ccncc3)CC2)CC1
inhibition in vivo at 2 mg/kg [1]: 28%

inhibition [12]: 3%
Compound: Cc1nsc(N2CCC(C(=O)N3CCN(S(=O)(=O)c4ccc(Br)cc4)CC3)CC2)n1
inhibition in vivo at 2 mg/kg [1]: 9%

Compound: O=C(C1CCN(c2ccncc2)CC1)N1CCN(S(=O)(=O)c2ccc(F)cc2)CC1
inhibition in vivo at 2 mg/kg [1]: 46%

inhibition [6]: 100%
Compound: O=C(C1CCN(c2ccncc2)CC1)N1CCN(Cc2ccc(Br)cc2)CC1
inhibition in vivo at 2 mg/kg [1]: 48%
ED50 [10]: 1.8 mg/kg

Compound: O=C(C1CCN(c2ccncc2)CC1)N1CCN(S(=O)(=O)c2cccc(C(F)(F)F)c2)CC1
inhibition in vivo at 2 mg/kg [1]: 7%

Compound: O=C(C1CCN(c2ccncc2)CC1)N1CCN(S(=O)(=O)c2cccc(F)c2)CC1
inhibition in vivo at 2 mg/kg [1]: 52%

Compound: Cc1ccc(S(=O)(=O)N2CCN(C(=O)C3CCN(c4ccncc4)CC3)CC2)cc1
inhibition in vivo at 2 mg/kg [1]: 66%
